Test results as given in ChEMBL document CHEMBL3217512, “Indole/triazole conjugates are selective inhibitors and inducers of bacterial biofilms” (Medchemcomm, 2013).

Key:
Staphylococcus aureus [1] = assay: Antimicrobial activity against methicillin-resistant Staphylococcus aureus BAA 44 assessed as effect on planktonic growth at IC50 after 2 to 24 hrs by colony count method; type: organism-based; conditions: in vivo
Staphylococcus aureus [2] = assay: Antimicrobial activity against Staphylococcus aureus 29213 assessed as effect on planktonic growth at IC50 after 2 to 24 hrs by colony count method; type: organism-based; conditions: in vivo
Acinetobacter baumannii [3] = assay: Antimicrobial activity against Acinetobacter baumannii 19606 assessed as effect on planktonic growth at IC50 after 2 to 24 hrs by colony count method; parameters: species or system ATCC 19606
Escherichia coli [4] = assay: Antimicrobial activity against Escherichia coli K-12 ER2718 assessed as effect on planktonic growth at IC50 after 2 to 24 hrs by colony count method; type: organism-based
Staphylococcus aureus [5] = assay: Antimicrobial activity against methicillin-resistant Staphylococcus aureus BAA 44 assessed as effect on planktonic growth at IC50 after 2 to 24 hrs; type: organism-based; conditions: in vivo
Staphylococcus aureus [6] = assay: Antimicrobial activity against Staphylococcus aureus 29213 assessed as effect on planktonic growth at IC50 after 2 to 24 hrs; type: organism-based; conditions: in vivo
Acinetobacter baumannii [7] = assay: Antimicrobial activity against Acinetobacter baumannii 19606 assessed as effect on planktonic growth at IC50 after 2 to 24 hrs; parameters: species or system ATCC 19606
Escherichia coli [8] = assay: Antimicrobial activity against Escherichia coli K-12 ER2718 assessed as effect on planktonic growth at IC50 after 2 to 24 hrs; type: organism-based
Staphylococcus aureus [9] = assay: Inhibition of biofilm formation in methicillin-resistant Staphylococcus aureus BAA 44 at 150 uM after 24 hrs by crystal violet staining-based assay relative to control; type: functional; conditions: BAA 44, 24 h
How it was run: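 Static biofilm development in MRSA, read out by crystal violet staining against an untreated control. Initial screen at 150 μM. Inhibitors then went to dose-response, with IC50 taken as the concentration giving 50% inhibition of biofilm growth. Induction was judged at 50 μM: under 50% induction counted as "inducer", over 50% as "strong inducer".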

Staphylococcus aureus [10] = assay: Inhibition of biofilm formation in Staphylococcus aureus 29213 at 150 uM after 24 hrs by crystal violet staining-based assay relative to control; type: functional; conditions: Staphylococcus aureus, 29213, 24 h
Acinetobacter baumannii [11] = assay: Inhibition of biofilm formation in Acinetobacter baumannii 19606 at 150 uM after 24 hrs by crystal violet staining-based assay relative to control; type: functional; conditions: ATCC 19606 = CIP 70.34 = JCM 6841, 24 h
Escherichia coli [12] = assay: Inhibition of biofilm formation in Escherichia coli K-12 ER2718 at 150 uM after 24 hrs by crystal violet staining-based assay relative to control; type: functional; conditions: K-12 ER2718, 24 h
Escherichia coli [13] = assay: Antimicrobial activity against Escherichia coli K-12 ER2718 assessed as effect on planktonic growth at PC75 after 2 to 24 hrs by colony count method; type: organism-based; conditions: in vivo
Escherichia coli [14] = assay: Antimicrobial activity against Escherichia coli K-12 ER2718 assessed as effect on planktonic growth at PC50 after 2 to 24 hrs by colony count method; type: organism-based; conditions: in vivo
Escherichia coli [15] = assay: Antimicrobial activity against Escherichia coli K-12 ER2718 assessed as effect on planktonic growth at PC25 after 2 to 24 hrs by colony count method; type: organism-based
Escherichia coli [16] = assay: Antimicrobial activity against Escherichia coli K-12 ER2718 assessed as effect on planktonic growth at PC75 after 2 to 24 hrs; type: organism-based; conditions: in vivo
Escherichia coli [17] = assay: Antimicrobial activity against Escherichia coli K-12 ER2718 assessed as effect on planktonic growth at PC50 after 2 to 24 hrs; type: organism-based
Escherichia coli [18] = assay: Antimicrobial activity against Escherichia coli K-12 ER2718 assessed as effect on planktonic growth at PC25 after 2 to 24 hrs; type: organism-based
Escherichia coli [19] = assay: Induction of biofilm formation in Escherichia coli K-12 ER2718 at 50 uM after 24 hrs by crystal violet staining-based assay relative to control; type: functional
How it was run: (§1)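 Static biofilm assay with compounds at 50 μM and crystal violet read-out, relative to an untreated control. Compounds increasing biofilm by less than 50% were called inducers, and by more than 50% strong inducers.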

Escherichia coli [20] = assay: Antimicrobial activity against Escherichia coli K-12 ER2718 assessed as effect on planktonic growth at 50 uM after 2 to 24 hrs; type: organism-based
How it was run: (§2)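 Growth curve analysis of planktonic bacteria with each biofilm inducer at 50 μM, used to assess toxicity.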

Staphylococcus aureus [21] = assay: Antimicrobial activity against Staphylococcus aureus 29213 assessed as effect on planktonic growth at PC75 after 2 to 24 hrs by colony count method; type: organism-based; conditions: in vivo
Staphylococcus aureus [22] = assay: Antimicrobial activity against Staphylococcus aureus 29213 assessed as effect on planktonic growth at PC50 after 2 to 24 hrs by colony count method; type: organism-based; conditions: in vivo
Staphylococcus aureus [23] = assay: Antimicrobial activity against Staphylococcus aureus 29213 assessed as effect on planktonic growth at PC25 after 2 to 24 hrs by colony count method; type: organism-based; conditions: in vivo
Staphylococcus aureus [24] = assay: Antimicrobial activity against Staphylococcus aureus 29213 assessed as effect on planktonic growth at PC75 after 2 to 24 hrs; type: organism-based; conditions: in vivo
Staphylococcus aureus [25] = assay: Antimicrobial activity against Staphylococcus aureus 29213 assessed as effect on planktonic growth at PC50 after 2 to 24 hrs; type: organism-based; conditions: in vivo
Staphylococcus aureus [26] = assay: Antimicrobial activity against Staphylococcus aureus 29213 assessed as effect on planktonic growth at PC25 after 2 to 24 hrs; type: organism-based; conditions: in vivo
Staphylococcus aureus [27] = assay: Induction of biofilm formation in Staphylococcus aureus 29213 at 50 uM after 24 hrs by crystal violet staining-based assay relative to control; type: functional; how it was run: as §1
Staphylococcus aureus [28] = assay: Antimicrobial activity against Staphylococcus aureus 29213 assessed as effect on planktonic growth at 50 uM after 2 to 24 hrs; type: organism-based; how it was run: as §2

SMILES | Activity (Staphylococcus aureus [1]) | Activity (Staphylococcus aureus [2]) | Activity (Acinetobacter baumannii [3]) | Activity (Escherichia coli [4]) | Activity (Staphylococcus aureus [5]) | Activity (Staphylococcus aureus [6]) | Activity (Acinetobacter baumannii [7]) | Activity (Escherichia coli [8]) | inhibition at 150 µM (Staphylococcus aureus [9]) [%] | inhibition at 150 µM (Staphylococcus aureus [10]) [%] | inhibition at 150 µM (Acinetobacter baumannii [11]) [%] | inhibition at 150 µM (Escherichia coli [12]) [%] | also measured
COc1ccc(CNC(=O)Cn2cc(Cc3c[nH]c4ccccc34)nn2)cc1 | Non-toxic | Non-toxic | Non-toxic | Non-toxic | Non-toxic | Non-toxic | Non-toxic | Non-toxic | < 5 | < 5 | 20 | < 5 | 
O=C(NCCn1cc(Cc2c[nH]c3ccccc23)nn1)c1ccccc1 | Non-toxic | Non-toxic | Non-toxic | Non-toxic | Non-toxic | Non-toxic | Non-toxic | Non-toxic | < 5 | 23 | < 5 | < 5 | 
O=C(NCCn1cc(Cc2csc3ccccc23)nn1)c1ccccc1 | Non-toxic | Non-toxic | Non-toxic | Non-toxic | Non-toxic | Non-toxic | Non-toxic | Non-toxic | < 5 | < 5 | < 5 | 14 | 
O=C(Cn1cc(Cc2c[nH]c3ccccc23)nn1)Nc1ccccc1 | Non-toxic | Non-toxic | Non-toxic | Non-toxic | Non-toxic | Non-toxic | Non-toxic | Non-toxic | < 5 | < 5 | < 5 |  | Activity (Escherichia coli [13]): Non-toxic; Activity (Escherichia coli [14]): Non-toxic; Activity (Escherichia coli [15]): Non-toxic; Activity (Escherichia coli [16]): Non-toxic; Activity (Escherichia coli [17]): Non-toxic; Activity (Escherichia coli [18]): Non-toxic; Activity (Escherichia coli [19]): <50%; Activity (Escherichia coli [20]): Non-toxic
CCCCCCc1ccc(C(=O)NCCn2cc(Cc3c(Br)[nH]c4ccccc34)nn2)cc1 | Non-toxic | Non-toxic | Non-toxic | Non-toxic | Non-toxic | Non-toxic | Non-toxic | Non-toxic | 25 | 40 | 22 |  | Activity (Escherichia coli [13]): Non-toxic; Activity (Escherichia coli [14]): Non-toxic; Activity (Escherichia coli [15]): Non-toxic; Activity (Escherichia coli [16]): Non-toxic; Activity (Escherichia coli [17]): Non-toxic; Activity (Escherichia coli [18]): Non-toxic; Activity (Escherichia coli [19]): <50%; Activity (Escherichia coli [20]): Non-toxic
CCCCCCNC(=O)Cn1cc(Cc2csc3ccccc23)nn1 | Non-toxic | Non-toxic | Non-toxic | Non-toxic | Non-toxic | Non-toxic | Non-toxic | Non-toxic | < 5 | < 5 | 20 | < 5 | 
O=C(NCCn1cc(Cc2c[nH]c3ccccc23)nn1)c1ccccc1F | Non-toxic | Non-toxic | Non-toxic | Non-toxic | Non-toxic | Non-toxic | Non-toxic | Non-toxic | 35 |  | 15 | < 5 | Activity (Staphylococcus aureus [21]): Non-toxic; Activity (Staphylococcus aureus [22]): Non-toxic; Activity (Staphylococcus aureus [23]): Non-toxic; Activity (Staphylococcus aureus [24]): Non-toxic; Activity (Staphylococcus aureus [25]): Non-toxic; Activity (Staphylococcus aureus [26]): Non-toxic; Activity (Staphylococcus aureus [27]): <50%; Activity (Staphylococcus aureus [28]): Non-toxic
CCCCCCc1ccc(C(=O)NCCn2cc(Cc3csc4ccccc34)nn2)cc1 | Non-toxic | Non-toxic | Non-toxic | Non-toxic | Non-toxic | Non-toxic | Non-toxic | Non-toxic | < 5 | < 5 | < 5 | < 5 | 
COc1ccc(CNC(=O)Cn2cc(Cc3csc4ccccc34)nn2)cc1 | Non-toxic | Non-toxic | Non-toxic | Non-toxic | Non-toxic | Non-toxic | Non-toxic | Non-toxic | < 5 | < 5 | 20 | < 5 | 
CCCCCCNC(=O)Cn1cc(Cc2c[nH]c3ccccc23)nn1 | Non-toxic | Non-toxic | Non-toxic | Non-toxic | Non-toxic | Non-toxic | Non-toxic | Non-toxic | < 5 | < 5 | 25 |  | Activity (Escherichia coli [13]): Non-toxic; Activity (Escherichia coli [14]): Non-toxic; Activity (Escherichia coli [15]): Non-toxic; Activity (Escherichia coli [16]): Non-toxic; Activity (Escherichia coli [17]): Non-toxic; Activity (Escherichia coli [18]): Non-toxic; Activity (Escherichia coli [19]): <50%; Activity (Escherichia coli [20]): Non-toxic
O=C(NCCn1cc(Cc2csc3ccccc23)nn1)c1ccccc1F | Non-toxic | Non-toxic | Non-toxic | Non-toxic | Non-toxic | Non-toxic | Non-toxic | Non-toxic | < 5 |  | < 5 | < 5 | Activity (Staphylococcus aureus [21]): Non-toxic; Activity (Staphylococcus aureus [22]): Non-toxic; Activity (Staphylococcus aureus [23]): Non-toxic; Activity (Staphylococcus aureus [24]): Non-toxic; Activity (Staphylococcus aureus [25]): Non-toxic; Activity (Staphylococcus aureus [26]): Non-toxic; Activity (Staphylococcus aureus [27]): >50%; Activity (Staphylococcus aureus [28]): Non-toxic
